procasp3 activ: procaspase-3 (human) activation; P42574; recombinant procaspase-3 D3A, Ac-DEVD-pNA absorbance 405 nm; activation, % at 8.5 µM; actives 0.11% (n = 330,000); AID 463141;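 active means activation above the mean of all tested compounds plus 3 SD, cut at about 21% in these data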
Target sequence (P42574 whole entry D9A/D28A/D175A): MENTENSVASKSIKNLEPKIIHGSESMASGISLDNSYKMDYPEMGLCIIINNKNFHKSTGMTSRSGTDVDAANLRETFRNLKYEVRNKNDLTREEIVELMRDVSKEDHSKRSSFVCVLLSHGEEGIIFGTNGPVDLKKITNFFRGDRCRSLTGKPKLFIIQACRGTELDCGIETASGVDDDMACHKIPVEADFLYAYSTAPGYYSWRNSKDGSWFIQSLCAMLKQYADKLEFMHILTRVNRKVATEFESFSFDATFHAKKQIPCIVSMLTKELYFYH
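Assay system – Procaspase-3 D3A mutant · Benchmarks – DMSO low control, extra-enzyme high control · Technique – 405 nm absorbance of p-nitroaniline, reads at 0 and 120 min · Doses – 8.5 µM nominal · Measure – % activation between DMSO and enzyme-spiked controls · Also added – Ac-DEVD-pNA chromogenic peptide substrate · Schedule – 1 h compound preincubation, 2 h substrate hydrolysis at 25 °C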
IDE cell activ: IDE (human) activation, cell-based; P14735; HEK cells, FAbeta-B cleavage, fluorescence polarization; 0% vehicle, 100% cell-free pure enzyme wells; activation, % at 5.96 µM; actives 0.073% (n = 340,000);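 active means activation above the mean of all tested compounds plus 3 SD, set per screening campaign, cut at about 17% in these data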
IDE inh: inhibits human insulin-degrading enzyme in HEK cells; P14735; FAbetaB cleavage, fluorescence polarization; inhibition, % at 5.59 µM; actives 0.41% (n = 320,000); AID 434962;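 active means percent inhibition above the average of all tested compounds plus 3 SD, set per screening campaign, cut at about 16% in these data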;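 further: IDE supplied by intact live HEK cells; FP after avidin binding of uncleaved biotin substrate so inhibition keeps polarization high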
TPT1 inh: blocks Candida albicans tRNA 2'-phosphotransferase; actives 0.81% (n = 300,000); recombinant caTPT1, FP RNA substrate dephosphorylation; AID 1962; inhibition, % at 5 µM;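 active means inhibition above the mean of all tested compounds plus 3 SD, set per screening campaign, cut at about 24% in these data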
proCasp7 act: activates human procaspase-7, counter-screen for procaspase-3 activators; recombinant procaspase-7, Ac-DEVD-pNA absorbance 405 nm; D23A/D198A/D206A triple mutant, cannot self-cleave; scale: DMSO 0, 5 µM enzyme 100; actives 0.093% (n = 330,000); activation, % at 8.5 µM; AID 463210; P55210;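 active means percent activation above the screen-wide mean plus 3 SD, cut at about 25% in these data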
Target sequence (P55210 whole entry D23A/D198A/D206A): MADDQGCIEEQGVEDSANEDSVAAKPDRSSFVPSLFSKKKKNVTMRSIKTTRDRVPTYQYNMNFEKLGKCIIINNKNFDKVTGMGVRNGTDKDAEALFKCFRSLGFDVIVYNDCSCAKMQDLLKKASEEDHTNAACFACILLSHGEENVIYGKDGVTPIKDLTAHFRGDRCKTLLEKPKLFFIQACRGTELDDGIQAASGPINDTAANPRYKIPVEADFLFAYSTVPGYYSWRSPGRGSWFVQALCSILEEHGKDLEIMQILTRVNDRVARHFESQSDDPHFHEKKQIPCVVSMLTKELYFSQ
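buffer or medium = Zinc-free HEPES/NaCl buffer, pH 7.4 | material = Procaspase-7 triple mutant (PC-7 D3A) | input = 2 µM procaspase-7 mutant as dispensed | signal = Epi-absorbance of released pNA at 405 nm, two timepoints | timing = 1 h preincubation, 2 h reaction | replicates = singlicate compound testing | evaluation = % activation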
IDE cell inh cf: cellular human IDE inhibition, confirmation; actives 51% (n = 1,200); shares compounds with IDE inh; inhibition, % at 5.59 µM; HEK cells, FAbetaB cleavage, fluorescence polarization;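 active means mean inhibition across triplicate wells above the cutoff set by the earlier primary insulin-degrading enzyme screen, cut at about 16% in these data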
HEK293 tox: kills HEK cells in IDE inhibitor counter-screen; shares compounds with IDE inh; HEK293 cytotoxicity, ATP luminescence; inhibition, % at 5.59 µM; actives 28% (n = 1,200); AID 449730; in the data active means inhibition above about 22%
IDE FP artifact: fluorescence interference counter-screen for IDE inhibitors; shares compounds with IDE inh; FP counterscreen for fluorescent artifacts, IDE probe project; IC50, µM; 30 tested, under 10 active; call rule not given here
Of the large screens only hits and unclear results are named; the others gave an inactive call (follow-up assays come after a bar, where shown). Compounds with a hit are over-represented: about 1.2% of the library has one in this group of screens.

Cc1ccc(NC(=O)CSc2nnc(-c3cccc(Cl)c3)n2Cc2ccco2)c(C)c1	none (no result: procasp3 activ, IDE cell activ, IDE inh, TPT1 inh, proCasp7 act) | IDE FP artifact inactive
CCN(CC)C(=O)COc1c(-c2ccco2)oc2ccccc2c1=O	none
Cc1ccc(/C=N\NC(=O)/C(=C\Nc2nccc(C)n2)NC(=O)c2ccccc2)cc1	IDE inh 25.8 | IDE cell inh cf 31.4 | HEK293 tox inactive
O=C1/C(=C\c2ccc(O)c(O)c2)SC(=S)N1Cc1ccccc1	none (no result: procasp3 activ, IDE inh, TPT1 inh, proCasp7 act)
CC(C(=O)NC(C)(C)C)N(C(=O)CS(=O)CC(=O)Nc1ccc(F)cc1)C1CCCC1 (stereo not drawn)	none
O=C(CSc1nnc(-c2cccc(Cl)c2)n1Cc1ccco1)Nc1ccccc1C(F)(F)F	none (no result: procasp3 activ, IDE cell activ, IDE inh, TPT1 inh, proCasp7 act) | IDE FP artifact inactive
CCn1c(=O)c(C(=O)CN2CCCc3ccccc32)c(N)n(Cc2ccccc2)c1=O	IDE inh 37 | IDE cell inh cf inactive | HEK293 tox inactive
CN1C(=O)c2cccc3c(N(C)C)ccc(c23)C1=O	IDE inh 46 | IDE cell inh cf 52 | HEK293 tox inactive
COc1cccc2sc(Nc3nc4ccc(NC(C)=O)cc4s3)nc12	IDE inh 24 | IDE cell inh cf inactive | HEK293 tox 117
C=CCc1cc(/C=C2/NC(=S)NC2=O)cc(OC)c1O	IDE inh 36 | IDE cell inh cf 88 | HEK293 tox inactive
O=C(Nc1ccc2oc(-c3ccncc3)nc2c1)c1ccc2c(c1)OCCO2	IDE inh 17.2 | IDE cell inh cf inactive | HEK293 tox 33.0
O=[N+]([O-])c1ccc(N2CCOCC2)cc1N1CCCCC1	none
CC1(C)CC(=O)C2=C(C1)OC(=O)CC2c1cccs1 (stereo not drawn)	none
CCOC(=O)c1sc(Nc2ccc(Br)cc2)nc1C	none
O=C(COc1cc(O)c2c(=O)c3ccccc3oc2c1)OCc1ccccc1	none
Cc1cc(C)c2oc(C(=O)Nc3ccc(S(=O)(=O)Nc4nccs4)cc3)cc(=O)c2c1	IDE inh 22 | IDE cell inh cf inactive | HEK293 tox inactive
O=C(Nc1ccccc1)N1CCN(c2nc3ccccc3s2)CC1	IDE inh 18.0 | IDE cell inh cf inactive | HEK293 tox 29.7
Oc1c(Cl)cc(Cl)c2cccnc12	none (no result: procasp3 activ, IDE inh, TPT1 inh, proCasp7 act)
Cc1cccc(N2CCN(C(=O)C3CCC(CNS(=O)(=O)c4cccs4)CC3)CC2)c1C (stereo not drawn)	IDE inh 21 | IDE cell inh cf inactive | HEK293 tox 52
COc1ccc(-c2ccc(C#N)c(SCC(=O)Nc3sc4c(c3C#N)CCC4)n2)cc1	none
CCc1nc(SCC(=O)Nc2nc3c(s2)CCCC3)c2ccccc2n1	IDE inh 31 | IDE cell inh cf inactive | HEK293 tox inactive
O=C(Nc1ccc2oc(-c3cccnc3)nc2c1)c1ccc2c(c1)OCCO2	IDE inh 17.7 | IDE cell inh cf 18.1 | HEK293 tox inactive | IDE FP artifact inactive
CC(OC(=O)C1CCN(c2ccc(C(F)(F)F)cn2)CC1)C(=O)Nc1ccc(S(N)(=O)=O)cc1 (stereo not drawn)	IDE inh 18.2 | IDE cell inh cf inactive | HEK293 tox inactive
COc1cc(OC)cc(C(=O)Nc2cccc(NC(C)=O)c2)c1	none
O=C(c1cn(-c2ccccc2)nc1-c1cccnc1)N1CCN(S(=O)(=O)c2ccc(Cl)cc2)CC1	none (no result: procasp3 activ, IDE inh, TPT1 inh, proCasp7 act)
CSc1ccc(Cl)c(C(=O)NNC(=O)c2csc(N3CCOCC3)n2)c1	none
CC(=O)O[C@@H]1C[C@H]2C(C)(C)C(=O)C=C[C@]2(C)[C@H]2CC[C@@]3(C)[C@H](c4ccoc4)OC(=O)[C@H]4O[C@]43[C@@]21C	IDE inh 18 | IDE cell inh cf inactive | HEK293 tox 58
COc1ccc(CC(=O)NCc2ccc(Cl)cc2)cc1S(=O)(=O)N1CCOCC1	none (no result: procasp3 activ, IDE inh, TPT1 inh, proCasp7 act)
O=C(/C=C/c1ccc(Cl)cc1)Nc1cc(S(=O)(=O)N2CCOCC2)ccc1N1CCOCC1	none (no result: TPT1 inh)
Cc1cc(=O)[nH]c(/N=C(\N)Nc2cccc3ccccc23)n1	IDE inh 16 | IDE cell inh cf inactive | HEK293 tox inactive
O=c1c2ccccc2sn1-c1ccc(F)cc1	IDE inh 60.0 (no result: TPT1 inh) | IDE cell inh cf 17.8 | HEK293 tox 64.1
Cc1cccc(N2CCN(C(=O)CCCn3c(=O)c4cccn4c4cccnc43)CC2)c1C	IDE inh 25 | IDE cell inh cf inactive | HEK293 tox 23
O=C(/C=C/NCc1cccnc1)c1ccc(-c2ccccc2)cc1	none
COC(=O)c1c(NS(=O)(=O)c2cccs2)sc2c1CCCC2	IDE inh 18 | IDE cell inh cf inactive | HEK293 tox inactive
CCCC[n+]1c2ccccc2cc2ccccc21	IDE inh 16 | IDE cell inh cf inactive | HEK293 tox 40
Cc1c(NC(=O)CN2CCCC(C)C2)ccc2nsnc12 (stereo not drawn)	none
O=c1oc2ccc3ccccc3c2cc1-c1nnc(-c2ccccc2)o1	none
CN1C(=O)c2cccc3c(Cl)ccc(c23)C1=O	none
Cc1nc2c(ccc3nc(NC(=O)c4ccc5c(c4)OCCO5)sc32)s1	IDE inh 18.8 | IDE cell inh cf inactive | HEK293 tox 31.3
Cc1c(CCC(=O)O)c(=O)oc2cc3oc4c(c3cc12)CCCC4	none
CC(=O)c1ccc(NC(=O)C(C)OC(=O)C2CCN(c3ccc(C(F)(F)F)cn3)CC2)cc1 (stereo not drawn)	none
Cc1ccc(C2=CC(c3ccc(N(C)C)cc3)n3nnnc3N2)cc1 (stereo not drawn)	IDE inh 41.0 | IDE cell inh cf 42.2 | HEK293 tox inactive
CN(C)S(=O)(=O)c1ccc(N=Cc2c(C(F)(F)F)[nH]n(C)c2=O)cc1	none
COc1ccc(N(CC(=O)Nc2cc([N+](=O)[O-])ccc2C)S(C)(=O)=O)cc1OC	none
Cc1ccc(Nc2cnn(C34CC5CC(CC(CC(=O)O)(C5)C3)C4)c(=O)c2Cl)cc1C	IDE inh 31.7 | IDE cell inh cf 24.8 | HEK293 tox inactive
O=Cc1ccc(-c2nc3ccccc3s2)o1	none
Cc1ccsc1C(=O)OCC(=O)N(Cc1ccccc1)C(C)C	IDE inh 16 (no result: TPT1 inh) | IDE cell inh cf inactive | HEK293 tox inactive
Cc1cc(C)c2c(=O)n(CC(=O)Nc3cccc(Cl)c3C)sc2n1	IDE inh 40 | IDE cell inh cf inactive | HEK293 tox 79
Cc1ccc(Oc2ncccc2C(=O)NCC(=O)O)cc1	none

Screening data from PubChem BioAssay.
